Legend:
[1] = biological target: T1, Pyruvate kinase PKM (Homo sapiens, UniProt P14618); test: Inhibition of recombinant human N-terminal His-tagged PKM2 expressed in Escherichia coli BL21 preincubated for 15 mins followed by PEP/NADH addition measured at 30 secs interval for 3 to 6 mins by fluorescent PK-LDH assay
In short: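 Human PKM2 with an N-terminal His tag, expressed in E. coli BL21 and Ni-agarose purified. Enzyme and compound preincubated 15 min in 50 mM Tris–HCl pH 7.5, 10 mM KCl, 5 mM MgCl2. NADH fluorescence read kinetically every 30 s for 3–6 min. IC50.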

[2] = system: HeLa; test: Antiproliferative activity against human HeLa cells after 48 hrs by MTS assay; assay type: functional, cell-based
In short: (§1)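 Cells kept in RPMI 1640 with 9% FBS at 37°C, 5% CO2. 5000 cells/well seeded, left 12 h, then exposed to a range of compound concentrations or DMSO (negative control) for 48 h. MTS added, 3 h at 37°C, absorbance read at 490 nm. IC50 ± SD.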

[3] = system: HCT-116; test: Antiproliferative activity against human HCT116 cells after 48 hrs by MTS assay; assay type: functional, cell-based; conditions: HCT-116, 48 h; in short: as §1
[4] = system: NCI-H1299; test: Antiproliferative activity against human NCI-H1299 cells after 48 hrs by MTS assay; assay type: functional, cell-based; conditions: NCI-H1299, 48 h; in short: as §1
[5] = system: HeLa; test: Antiproliferative activity against human HeLa cells assessed as cell viability at 0.156 uM after 48 hrs by MTS assay relative to control; assay type: functional; conditions: read-out: Activity
[6] = organism: Homo sapiens; test: Selectivity ratio of IC50 for recombinant human N-terminal His-tagged PKM1 expressed in Escherichia coli BL21 to IC50 for recombinant human N-terminal His-tagged PKM2 expressed in Escherichia coli BL21
[7] = biological target: T1, Pyruvate kinase PKM; test: Inhibition of recombinant human N-terminal His-tagged PKM1 expressed in Escherichia coli BL21 preincubated for 15 mins followed by PEP/NADH addition measured at 30 secs interval for 3 to 6 mins by fluorescent PK-LDH assay
In short: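 Human PKM1 with an N-terminal His tag, expressed in E. coli BL21 and Ni-agarose purified. Activity measured by PK–LDH coupling, with pyruvate formation tracked as NADH depletion by fluorescence in kinetic mode. IC50.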
Target sequence in this assay (P14618 whole entry): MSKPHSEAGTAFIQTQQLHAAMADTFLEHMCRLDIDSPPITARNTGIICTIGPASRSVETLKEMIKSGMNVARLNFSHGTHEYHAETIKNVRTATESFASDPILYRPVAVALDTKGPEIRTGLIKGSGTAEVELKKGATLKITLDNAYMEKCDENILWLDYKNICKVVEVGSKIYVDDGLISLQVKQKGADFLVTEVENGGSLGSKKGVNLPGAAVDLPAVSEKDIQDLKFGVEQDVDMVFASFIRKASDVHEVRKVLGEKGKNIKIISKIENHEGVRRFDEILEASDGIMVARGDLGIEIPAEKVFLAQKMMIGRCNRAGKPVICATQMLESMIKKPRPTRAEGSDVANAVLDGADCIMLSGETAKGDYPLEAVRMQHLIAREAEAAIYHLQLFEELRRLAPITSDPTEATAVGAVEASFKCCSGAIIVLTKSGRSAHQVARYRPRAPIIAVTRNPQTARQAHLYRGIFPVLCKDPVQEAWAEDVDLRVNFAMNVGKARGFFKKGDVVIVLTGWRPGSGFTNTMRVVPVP

[8] = system: HCT-116; test: Antiproliferative activity against human HCT116 cells assessed as cell viability at 0.313 uM after 48 hrs by MTS assay relative to control; assay type: functional; conditions: HCT-116, 48 h, read-out: Activity
[9] = system: HeLa; test: Antiproliferative activity against human HeLa cells assessed as cell viability at 0.078 uM after 48 hrs by MTS assay relative to control; assay type: functional; conditions: read-out: Activity
[10] = Selectivity index, ratio of IC50 for human BEAS2B cells to IC50 for human NCI-H1299 cells; assay type: toxicity; conditions: BEAS2B cells and NCI-H1299 cells, read-out: Ratio IC50
[11] = system: HCT-116; test: Antiproliferative activity against human HCT116 cells assessed as cell viability at 0.078 uM after 48 hrs by MTS assay relative to control; assay type: functional; conditions: HCT-116, 48 h, read-out: Activity
[12] = system: HeLa; test: Antiproliferative activity against human HeLa cells assessed as cell viability at 0.313 uM after 48 hrs by MTS assay relative to control; assay type: functional; conditions: read-out: Activity
[13] = system: BEAS-2B; test: Cytotoxicity against human BEAS2B cells assessed as reduction in cell viability after 48 hrs by MTS assay; assay type: cell-based; in short: as §1
[14] = system: HCT-116; test: Antiproliferative activity against human HCT116 cells assessed as cell viability at 0.625 uM after 48 hrs by MTS assay relative to control; assay type: functional; conditions: HCT-116, 48 h, read-out: Activity
[15] = system: HCT-116; test: Antiproliferative activity against human HCT116 cells assessed as cell viability at 0.156 uM after 48 hrs by MTS assay relative to control; assay type: functional; conditions: HCT-116, 48 h, read-out: Activity
[16] = system: NCI-H1299; test: Antiproliferative activity against human NCI-H1299 cells after 48 hrs in presence of PKM2 activator FBP by MTS assay; assay type: functional, cell-based; conditions: NCI-H1299, 48 h
In short: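 H1299 cells in RPMI 1640 with 9% FBS at 37°C, 5% CO2. 5000 cells/well, 12 h attachment, then 48 h treatment at graded concentrations with FBP (100 µM) added. MTS read-out (3 h, 37°C, A490). IC50 ± SD.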

[17] = organism: Homo sapiens; test: Selectivity ratio of IC50 for recombinant human N-terminal His-tagged PKL expressed in Escherichia coli to IC50 for recombinant human N-terminal His-tagged PKM2 expressed in Escherichia coli BL21
[18] = biological target: Pyruvate kinase PKLR (Homo sapiens, UniProt P30613); test: Inhibition of recombinant human N-terminal His-tagged PKL expressed in Escherichia coli preincubated for 15 mins followed by PEP/NADH addition measured at 30 secs interval for 3 to 6 mins by fluorescent PK-LDH assay
Sequence of Pyruvate kinase PKLR (P30613 whole entry): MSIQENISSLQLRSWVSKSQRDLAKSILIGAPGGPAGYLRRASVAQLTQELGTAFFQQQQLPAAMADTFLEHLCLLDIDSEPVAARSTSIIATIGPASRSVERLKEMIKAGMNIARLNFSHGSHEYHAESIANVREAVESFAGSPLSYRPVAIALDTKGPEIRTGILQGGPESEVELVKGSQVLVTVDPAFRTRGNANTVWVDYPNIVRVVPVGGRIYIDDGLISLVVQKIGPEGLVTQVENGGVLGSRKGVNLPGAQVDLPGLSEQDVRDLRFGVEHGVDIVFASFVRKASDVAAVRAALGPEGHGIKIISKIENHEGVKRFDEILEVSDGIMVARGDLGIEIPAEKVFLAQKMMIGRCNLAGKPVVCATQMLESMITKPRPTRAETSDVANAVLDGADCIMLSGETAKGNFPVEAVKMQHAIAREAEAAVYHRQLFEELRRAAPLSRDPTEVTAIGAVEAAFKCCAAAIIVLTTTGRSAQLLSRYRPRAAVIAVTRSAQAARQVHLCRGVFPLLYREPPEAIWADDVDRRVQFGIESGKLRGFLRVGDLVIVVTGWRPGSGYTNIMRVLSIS

[19] = system: HeLa; test: Antiproliferative activity against human HeLa cells assessed as cell viability at 0.625 uM after 48 hrs by MTS assay relative to control; assay type: functional; conditions: read-out: Activity

Structure (SMILES)	IC50 [1] [µM]	IC50 [2] [µM]	IC50 [3] [µM]	IC50 [4] [µM]	also measured
CC(=O)N1CCN(C(=S)SC2=C(C)C(=O)c3ccccc3C2=O)CC1	> 20	10.6	4.95	6.61	–
CC1=C(CSC(=S)NCc2ccccn2)C(=O)c2ccccc2C1=O	> 20	6.77	5.42	4.49	–
CNC(=S)SCC1=C(C)C(=O)c2ccccc2C1=O	> 20	8.36	4.59	5.39	–
CCN(CC)CCNC(=S)SCC1=C(C)C(=O)c2ccccc2C1=O	> 20	5.78	3.37	3.97	–
CC1=C(CSC(=S)NN2CCCCC2)C(=O)c2ccccc2C1=O	> 20	10.4	7.36	4.37	–
CC1=C(CSC(=S)N(CCO)CCO)C(=O)c2ccccc2C1=O	> 20	4.8	2.23	1.95	–
CCCN(CCC)C(=S)SCC1=C(C)C(=O)c2ccccc2C1=O	6.79	12.1	6	4.23	–
CCCN(CCC)C(=S)SCc1cc(OC)c2ccccc2c1OC	15.7	> 20	> 20	> 20	–
CCCN(CCC)C(=S)SC1=C(C)C(=O)c2ccccc2C1=O	9.98	> 20	4.3	15.6	–
O=C1C=C(CSC(=S)N2CCN(c3ccccc3)CC2)C(=O)c2ccccc21	1.4	> 20	> 20	8.71	Ratio IC50 [6]: 4.5; IC50 [7]: 6.26 µM; inhibition [1]: Dose-dependent effect; Ratio IC50 [17]: 2.7; IC50 [18]: 3.8 µM
CC1=C(CSC(=S)NN2CCN(C)CC2)C(=O)c2ccccc2C1=O	> 20	3.92	2	> 20	–
CCCCN(CCCC)C(=S)SCC1=C(C)C(=O)c2ccccc2C1=O	4.57	18.5	10.9	6.41	–
CC1=C(CSC(=S)N(C)C2CCCCC2)C(=O)c2ccccc2C1=O	5.08	13.6	10.6	11.3	–
CC(=O)N1CCN(C(=S)SCC2=C(C)C(=O)c3ccccc3C2=O)CC1	> 20	3.52	2.08	4.68	–

These reach a lower IC50 [2]. Values come first.

IC50 [1] [µM]	IC50 [2] [µM]	IC50 [3] [µM]	IC50 [4] [µM]	Structure (SMILES)	also measured
–	2.45	1.84	1.88	CC(C)=CC[C@@H](O)C1=CC(=O)c2c(O)ccc(O)c2C1=O [SHIKONIN]	Ratio IC50 [6]: 1.5; selectivity ratio [10]: 2.9; IC50 [13]: 5.36 µM; Ratio IC50 [17]: 4.5
4.23	2.39	3.68	5.69	O=C1C=C(CSC(=S)N2CCOCC2)C(=O)c2ccccc21	–
> 20	2.19	1.97	4.06	CC1=C(CSC(=S)N2CCN(C(C)C)CC2)C(=O)c2ccccc2C1=O	–
8.5	2.14	2.28	3.27	CC1=C(SC(=S)N2CCOCC2)C(=O)c2ccccc2C1=O	–
5.28	1.96	1.75	3.28	CC1=C(CSC(=S)N2CCSC2)C(=O)c2ccccc2C1=O	–
14.2	1.57	2.84	2.44	CC1=C(CSC(=S)N2CCN(C)CC2)C(=O)c2ccccc2C1=O	–
2.21	1.3	1.72	4.84	CC1=C(CSC(=S)NCc2ccccc2)C(=O)c2ccccc2C1=O	–
4.93	1.29	3.55	10.2	CC1=C(SC(=S)N2CCCCC2)C(=O)c2ccccc2C1=O	–
14.1	1.16	2.17	3.2	C=CCN(CC=C)C(=S)SCC1=C(C)C(=O)c2ccccc2C1=O	–
15.2	0.95	0.8	1.23	CC1=C(CSC(=S)N2CCOCC2)C(=O)c2ccccc2C1=O	–
1.74	0.92	2.37	2.06	O=C1C=C(CSC(=S)N2CCCCC2)C(=O)c2ccccc21	selectivity ratio [10]: 9.4; IC50 [13]: 19.3 µM
19.7	0.88	1.46	1.64	CC1=C(CSC(=S)N2CCCC2)C(=O)c2ccccc2C1=O	–
11.7	0.87	1.1	1.47	CC1=C(CSC(=S)N2CC(C)OC(C)C2)C(=O)c2ccccc2C1=O (configuration not stated)	–
2.58	0.51	1.82	1.9	CCN(CC)C(=S)SCC1=CC(=O)c2ccccc2C1=O	–
> 20	0.5	0.59	0.67	CC1=C(CSC(=S)NCc2ccncc2)C(=O)c2ccccc2C1=O	–
8.78	0.39	0.41	0.89	CCN(CC)C(=S)SCC1=C(C)C(=O)c2ccccc2C1=O	selectivity ratio [10]: 17; IC50 [13]: 15.1 µM; IC50 [16]: 1.58 µM
> 20	0.38	0.18	1.08	CC1=C(CSC(=S)NCc2cccnc2)C(=O)c2ccccc2C1=O	–
5.89	0.32	0.89	1.19	CC1=C(CSC(=S)N2CCSCC2)C(=O)c2ccccc2C1=O	selectivity ratio [10]: 8.6; IC50 [13]: 10.5 µM
–	0.29	0.18	1.56	CC1=C(CSC(=S)N2CCCCC2)C(=O)c2ccccc2C1=O	viability at 0.156 µM [5]: 95.8%; Ratio IC50 [6]: 5.7; IC50 [7]: 16.7 µM; viability at 0.313 µM [8]: 20.7%; inhibition [1]: Dose-dependent effect; viability at 0.078 µM [9]: 99%; selectivity ratio [10]: 11.8; viability at 0.078 µM [11]: 92.5%; viability at 0.313 µM [12]: 21.1%; IC50 [13]: 18.5 µM; viability at 0.625 µM [14]: 6.9%; viability at 0.156 µM [15]: 62.3%; IC50 [16]: 2.01 µM; Ratio IC50 [17]: 2.8; IC50 [18]: 8.2 µM; viability at 0.625 µM [19]: 4.8%
